Active and inactive are the calls of the source.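 Rule for the calls, unless noted: active = NADPH fluorescence slope more negative than the mean of all samples by about 3 SD, 99.7% confidence; inactive = the rest.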

This note sets out measurements from PubChem BioAssay.

Test [1] is described as follows: inhibitors of TNFa-induced NFkB p65 translocation, primary screen, imaging, HUVEC, MLSMR starter and 10KST1 sets (AID 438;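 active = inhibition above 20% together with a positive visual image hit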;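 note: compound added about 3h40 before a 20 min TNFalpha stimulation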;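 for inhibition: signal is the nuclear over cytoplasmic p65 intensity ratio per well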). The conditions noted are these: HUVEC TNFa-induced p65 nuclear translocation; cell count: measured here: nuclei count (cytotoxicity indicator), at 2.08 µM; inhibition: at 2 µM, stronger effect = higher value, 0% TNFa-plus-vehicle, 100% no-TNFa wells.
Test [2] can be described thus: endothelial E-selectin expression blockers – imaging, HUVEC, immunofluorescence, MLSMR starter and 10KST1 sets, primary screen (AID 487;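 active = visually confirmed hit in the image check and inhibition above 20%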;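 for inhibition: signal is fraction of cell area covered by stained E-selectin grains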;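 for nuclei count: 100% = median nuclei count of all wells on the same plate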). Particulars: HUVEC TNFalpha-induced E-selectin immunofluorescence imaging, at 2 µM; inhibition: stronger effect = higher value; nuclei count: measured here: cell number, toxicity.
Test [3] is described as follows: Primary imaging screen for DUSP6 inhibitors that restore phospho-Erk in transfected HeLa cells, chemical complementation (AID 609;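 active = compounds giving at least 50% inhibition in the cell-based MKP-3 phosphatase rescue imaging test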;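 for inhibition: phospho-Erk level distribution per well compared with pooled transfected vehicle control wells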). The conditions noted are these: HeLa MKP-3 transfected, phospho-Erk imaging KS statistic, at 10 µM, cells stimulated with TPA for 15 min.
For test [4], the target named is Dual specificity protein phosphatase 6 (Homo sapiens) (UniProt Q16828). The description is as above. Particulars: HeLa MKP-3 transfected, phospho-Erk imaging KS statistic; at 10 µM; stronger effect = higher value; cells stimulated with TPA for 15 min.
Sequence of Dual specificity protein phosphatase 6 (Homo sapiens) (Q16828 whole entry, looked up): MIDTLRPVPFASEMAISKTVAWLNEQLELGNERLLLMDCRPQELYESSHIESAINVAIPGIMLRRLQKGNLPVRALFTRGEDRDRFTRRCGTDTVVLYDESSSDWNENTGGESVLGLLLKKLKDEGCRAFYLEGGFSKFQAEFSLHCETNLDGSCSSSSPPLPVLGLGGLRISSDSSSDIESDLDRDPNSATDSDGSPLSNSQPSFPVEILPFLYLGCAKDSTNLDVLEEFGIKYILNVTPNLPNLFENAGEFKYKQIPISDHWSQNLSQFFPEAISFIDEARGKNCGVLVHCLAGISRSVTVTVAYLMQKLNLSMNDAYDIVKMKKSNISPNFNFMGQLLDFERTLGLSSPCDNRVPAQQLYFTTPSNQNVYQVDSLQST
For test [5], the target named is Voltage-gated potassium channel subunit beta-2 (Rattus norvegicus) (UniProt P62483). Briefly: inhibitors of rat Kvbeta2 reductase activity – biochemical, NADPH fluorescence, primary screen (AID 622;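 active = fluorescence slope higher than the sample average by over 3 SD, cut at about -0.22 in these data, passing the limit was not always enough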;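 note: slope of raw intensity against log time taken from 70 to 1610 s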). Particulars: recombinant KvBeta, 4-cyanobenzaldehyde reduction, at 10 µM, stronger effect = higher value.
Sequence of Voltage-gated potassium channel subunit beta-2 (Rattus norvegicus) (P62483 whole entry, looked up): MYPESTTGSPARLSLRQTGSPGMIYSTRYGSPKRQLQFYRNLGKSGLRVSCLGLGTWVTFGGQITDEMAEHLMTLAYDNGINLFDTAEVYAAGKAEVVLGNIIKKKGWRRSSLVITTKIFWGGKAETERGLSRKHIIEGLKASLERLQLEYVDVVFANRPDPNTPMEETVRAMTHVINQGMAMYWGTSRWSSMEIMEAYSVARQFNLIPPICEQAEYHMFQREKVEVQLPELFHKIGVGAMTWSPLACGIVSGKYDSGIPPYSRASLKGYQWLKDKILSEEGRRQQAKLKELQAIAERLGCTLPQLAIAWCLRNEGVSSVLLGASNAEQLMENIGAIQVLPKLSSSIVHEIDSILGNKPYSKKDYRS
The target is the same in test [6]. Nature of the test: enhancers of rat Kvbeta2 NADPH turnover – biochemical, NADPH fluorescence, primary screen (AID 623).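 Note: fluorescence intensity change per second fitted from 20 to 320 s.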 Particulars: Recombinant KvBeta, NADPH fluorescence decrease slope, 10 min; at 10 µM; stronger effect = lower value.
In test [7] the target is Alpha-2C adrenergic receptor (Homo sapiens) (UniProt P18825). Nature of the test: compounds altering alpha2C-coupled GIRK flux – cell-based, HEK293 alpha2C/GIRK1/2, thallium flux, primary screen (AID 624;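 active = fluorescence slope after compound addition differing from the mean of all screened samples at 99.7% confidence, in either direction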;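 note: slope of fluorescence ratio to pre-addition baseline per second over 15 to 24 s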). Particulars: thallium flux BTC fluorescence, at 10 µM, actives lie on both sides.
Sequence of Alpha-2C adrenergic receptor (Homo sapiens) (P18825 whole entry, looked up): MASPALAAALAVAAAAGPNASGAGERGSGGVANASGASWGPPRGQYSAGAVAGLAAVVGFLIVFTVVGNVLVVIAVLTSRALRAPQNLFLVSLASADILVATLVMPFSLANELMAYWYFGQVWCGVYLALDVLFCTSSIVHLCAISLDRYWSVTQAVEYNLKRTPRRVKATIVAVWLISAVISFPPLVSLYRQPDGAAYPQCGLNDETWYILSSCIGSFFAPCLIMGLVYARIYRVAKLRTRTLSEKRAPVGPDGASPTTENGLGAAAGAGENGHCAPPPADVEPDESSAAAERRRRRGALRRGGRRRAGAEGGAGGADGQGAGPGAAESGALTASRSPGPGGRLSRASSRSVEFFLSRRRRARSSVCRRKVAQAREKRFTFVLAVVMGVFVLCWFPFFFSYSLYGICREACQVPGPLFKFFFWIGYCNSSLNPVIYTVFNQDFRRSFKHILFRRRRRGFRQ
Test [8] in a line: inhibitors of larval lipid processing in zebrafish, primary screen, whole organism, PED6 fluorescence, gall bladder and intestine (AID 686;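 active = a full or partial loss of lipid-probe fluorescence in the fish gall bladder, intestine or both, judged by eye; inactive = no fluorescence loss, or compound toxic to the fish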;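 note: larvae 5 to 7 days old with five fish per well; signal comes from phospholipase A2 cleavage of quenched PED6 carried via bile; overnight exposure to compound and PED6 before scoring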). The conditions noted are these: Zebrafish larvae PED6 lipid processing, fluorescence scoring; screened at 20 µM (by protocol). In outline:
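Test system – live zebrafish larvae aged 5-7 days, whole organism · Buffer or medium – E3 fish medium · Reagent – quenched phospholipase substrate PED6, 100 nM final, ingested by larvae · Doses – 20 µM single dose · Incubation – overnight compound and PED6 incubation · Technique – visual fluorescence microscopy scoring of gall bladder, gut · Read-out basis – visual per-well fluorescence inhibition score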

A short description of test [9]: loss of swimming-algae plug formation – whole organism, Chlamydomonas reinhardtii, WT vs cilia-less mutant, absorbance, 96-well, primary screen (AID 463189;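 active = inhibition at or above 50% relative to wild type and mutant plate controls; inactive = inhibition below 50%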;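 note: 0% = wild type cc124 cells in DMSO and 100% = ciliumless bld1 mutant cells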). The conditions noted are these: Chlamydomonas reinhardtii gravitaxis, OD600 absorbance, 2 days; at 10 µM; stronger effect = higher value.
Where [10] appears, read: measured here: cell density z-score.
Setting [11] is: measured here: nuclear c-Myc green intensity z-score.
[12] abbreviates: measured here: nuclear pErk red intensity z-score, stronger effect = higher value.

`O=C1CCc2nc3ccccc3c(=O)n2N1`: the cell count in [1] amounted to 452. In addition, the inhibition – broadly, the relative decrease from the control value, in per cent – in [1] is -12.6% (inactive); in [2], 21.9% (inactive); in test [4], 11.9% (inactive); in test [9], 23.6% (inactive). Moreover, in test [2], the nuclei count is 104%. Also, the z-score in [3] (setting [10]) was -0.985; in test [3] (setting [11]), 0.704; in [3] (setting [12]), -0.802. Besides, the fluorescence slope in [5] was -0.488 (inactive). Moreover, the NADPH fluorescence slope in [6] is -4.1e-05 (inactive). In addition, in [7], the slope was 0.00483 (inactive). Also, the molecule was classed as inactive in test [8].

Take `COc1cccc(-c2nnc3sc(-c4cccs4)nn23)c1`: in test [1], the cell count was 595. Moreover, the inhibition in test [1] was -9.3% (inactive); in test [2], -23% (inactive); in [4] it was -11.5% (inactive); in test [9], 67.3% (active). The same molecule displayed a nuclei count in [2] of 158%. The z-score in test [3] (setting [10]) was -0.757; in test [3] (setting [11]), 0.596; in test [3] (setting [12]), -0.177. For the same molecule, in test [5], the fluorescence slope was -0.406 (inactive). In addition, the NADPH fluorescence slope in test [6] was -0.000146 (inactive). Further, in test [7], the slope is 0.00547 (inactive). The result in test [8] was inactive.

Turning to `CC1CCN(c2oc(-c3ccccc3Cl)nc2C#N)CC1`, the cell count in test [1] is 601. Besides, the inhibition in test [1] was -11.3% (inactive); in test [2], 36.1% (inactive); in test [4] it was -0.674% (inactive); in test [9], 4.67% (inactive). The molecule also gave a nuclei count in [2] of 153%. Moreover, the z-score was -0.563 in test [3] (setting [10]), 0.859 in test [3] (setting [11]) and 0.215 in test [3] (setting [12]). Besides, the fluorescence slope in test [5] was -0.397 (inactive). Also, the NADPH fluorescence slope in test [6] is -0.000144 (inactive). Also, the slope in test [7] was 0.00562 (inactive). For the same molecule, the molecule was called inactive in [8].

Regarding `O=C1C=C(O)CC(c2ccco2)C1` (centres undefined), the cell count in test [1] amounted to 558. Moreover, the inhibition was 5.7% (inactive) in [1], -59% (inactive) in test [2], -6.48% (inactive) in test [4] and -1.54% (inactive) in test [9]. Also, the nuclei count in [2] was 82%. Further, the z-score in test [3] (setting [10]) came out at 0.0297; in [3] (setting [11]) it was 0.982; in [3] (setting [12]), 0.298. The fluorescence slope in test [5] is -0.469 (inactive). Moreover, the NADPH fluorescence slope in [6] was -0.00033 (inactive). Also, the slope in test [7] is 0.00402 (inactive). The molecule was classed as inactive in test [8].

Take `Nc1ccc(Cl)cc1/C(=N/O)c1ccccc1`: in test [1], the cell count was found to be 337. The inhibition in [1] is -13.8% (inactive); in test [2] it was -23% (inactive); in test [4], 1.75% (inactive); in test [9] it was 16.2% (inactive). Besides, in test [2], the nuclei count was determined as 65.2%. The z-score is 0.198 in test [3] (setting [10]), 0.536 in test [3] (setting [11]) and -0.0149 in [3] (setting [12]). Further, the fluorescence slope in test [5] was -0.451 (inactive). Moreover, in [6], the NADPH fluorescence slope is 9e-06 (inactive). For the same molecule, the slope in [7] is 0.00461 (inactive). In [8], the outcome was inactive.

For `CCc1nnc(NC(=O)c2c(O)c3c([nH]c2=O)CCCC3)s1`, in [1], the cell count came out at 332. Moreover, the inhibition in [1] is -15.4% (inactive); in test [2], -91.6% (inactive); in [4], -7.01% (inactive); in test [9] it was 8.98% (inactive). This molecule also gave a nuclei count in [2] of 154%. For the same molecule, the z-score is 0.462 in test [3] (setting [10]), -0.342 in test [3] (setting [11]) and -0.281 in test [3] (setting [12]). Also, the fluorescence slope in test [5] was -0.391 (inactive). Also, the NADPH fluorescence slope in test [6] is -0.000158 (inactive). Moreover, the slope in test [7] was 0.00514 (inactive). Further, in [8], the molecule was called inactive.

`Clc1cccc(-c2nn3c(-c4cccc(Cl)c4)nnc3s2)c1`: the cell count in test [1] was 612. The inhibition in test [1] was -7.8% (inactive); in test [2], -20.4% (inactive); in test [4], -4.27% (inactive); in test [9], 14.4% (inactive). In [2], this molecule returned a nuclei count of 169%. The z-score was 1.02 in [3] (setting [10]), 1.46 in [3] (setting [11]) and -0.806 in test [3] (setting [12]). For the same molecule, the fluorescence slope in [5] is -0.412 (inactive). In addition, the NADPH fluorescence slope in [6] is -0.000162 (inactive). In addition, the slope in test [7] was 0.00698 (inactive). In test [8], the result was inactive.

Regarding `CC(=O)N1CC=C2C(C#N)=C(N)C(C#N)(C#N)[C@H](c3ccoc3)[C@H]2C1`, the cell count in test [1] turned out to be 364. Besides, the inhibition in test [1] was -12.2% (inactive); in test [2] it was -63% (inactive); in test [4] it was -4.7% (inactive); in [9] it was -0.734% (inactive). Besides, the nuclei count in test [2] came out at 90.4%. In addition, the z-score in test [3] (setting [10]) was 0.865; in test [3] (setting [11]) it was 0.398; in test [3] (setting [12]) it was -2.11. Further, in test [5], the fluorescence slope is -0.371 (inactive). Further, in test [6], the NADPH fluorescence slope is 7.7e-06 (inactive). The slope in test [7] was 0.00495 (inactive). In addition, the molecule was classed as inactive in [8].

With `COc1ccc(-c2nn3c(C4CCCCC4)nnc3s2)cc1OC`, in [1], the cell count amounted to 580. Besides, the inhibition is -19.9% (inactive) in test [1], -19.9% (inactive) in [2], -18.6% (inactive) in test [4] and 25.1% (inactive) in test [9]. The molecule also had a nuclei count in [2] of 159%. The z-score is -0.887 in test [3] (setting [10]), 0.0164 in [3] (setting [11]) and 0.338 in test [3] (setting [12]). Also, the fluorescence slope in test [5] was -0.442 (inactive). Also, in [6], the NADPH fluorescence slope was -0.000143 (inactive). For the same molecule, the slope in [7] was 0.00441 (inactive). For the same molecule, the molecule was classed as inactive in test [8].

For `CC1(C)Cc2c(sc3ncn4nnnc4c23)CO1`, in test [1], the cell count amounted to 685. Besides, the inhibition in test [1] was -0.9% (inactive); in [2], -182% (inactive); in [4] it was 13.2% (inactive); in test [9], 9.27% (inactive). The molecule also yielded a nuclei count in [2] of 180%. The z-score is 1.78 in test [3] (setting [10]), -1.07 in [3] (setting [11]) and 0.925 in test [3] (setting [12]). Moreover, in test [5], the fluorescence slope is -0.522 (inactive). Moreover, the NADPH fluorescence slope in [6] was -3.9e-05 (inactive). Further, the slope in test [7] is 0.00539 (inactive). Further, in [8], the outcome was inactive.

On to `O=C(c1ccc(=O)oc1)N1CCN(c2ccc(F)cc2)CC1`, for which the cell count in [1] is 328. For the same molecule, the inhibition in [1] is -4.5% (inactive); in [2], -1.9% (inactive); in test [4], 17.4% (inactive); in test [9], 31% (inactive). In [2], the nuclei count is 95.2%. Further, the z-score in [3] (setting [10]) is -0.519; in [3] (setting [11]) it was -0.0445; in [3] (setting [12]), 0.228. Also, the fluorescence slope in test [5] was -0.364 (inactive). In [6], the NADPH fluorescence slope was -4.3e-05 (inactive). Also, in [7], the slope is 0.00509 (inactive). For the same molecule, the molecule was called inactive in [8].

Regarding `COc1ccc(C(CC(=O)N2CCOCC2)C(C)C)cc1` (centres undefined), the cell count in test [1] came to 486. Moreover, the inhibition is 10.6% (inactive) in [1], -31.9% (inactive) in [2], -5.26% (inactive) in test [4] and 19.8% (inactive) in [9]. In addition, in test [2], the nuclei count is 97.9%. Also, the z-score in test [3] (setting [10]) is -1.63; in [3] (setting [11]), 1.26; in test [3] (setting [12]), -0.603. Besides, the fluorescence slope in test [5] is -0.476 (inactive). The NADPH fluorescence slope in test [6] was -7e-06 (inactive). In test [7], the slope was 0.00515 (inactive). Also, the molecule was called inactive in test [8].

As to `ClC(Br)=C(n1cnc2ccccc21)n1cnc2ccccc21`, the cell count in test [1] is 536. The inhibition was -11% (inactive) in test [1], -108% (inactive) in test [2], 16.1% (inactive) in test [4] and 30.5% (inactive) in [9]. The nuclei count in test [2] was found to be 155%. The z-score in test [3] (setting [10]) was 1.2; in test [3] (setting [11]), -0.506; in test [3] (setting [12]), -1.02. The fluorescence slope in [5] is -0.523 (inactive). Besides, the NADPH fluorescence slope in [6] was -3.7e-05 (inactive). Moreover, the slope in test [7] was 0.00536 (inactive). The outcome in test [8] was inactive.
